Laboratory results published in ChEMBL document CHEMBL2021777 (J Med Chem, 2012).
The source made the active and inactive calls. The rule behind the calls is not given here.

Legend:
[1] = target: Neuronal acetylcholine receptor; alpha2/beta2 (Rattus norvegicus, UniProt P12389+P12390); test: Displacement of [3H] epibatidine from rat alpha2beta2 nAChR by beta scintillation counting; assay type: protein-complex assay
[2] = target: Neuronal acetylcholine receptor; alpha4/beta2 (Rattus norvegicus, UniProt P09483+P12390); test: Displacement of [3H] epibatidine from rat alpha4beta2 nAChR by beta scintillation counting; assay type: protein-complex assay
Sequence of Neuronal acetylcholine receptor; alpha4/beta2 (P09483 whole entry): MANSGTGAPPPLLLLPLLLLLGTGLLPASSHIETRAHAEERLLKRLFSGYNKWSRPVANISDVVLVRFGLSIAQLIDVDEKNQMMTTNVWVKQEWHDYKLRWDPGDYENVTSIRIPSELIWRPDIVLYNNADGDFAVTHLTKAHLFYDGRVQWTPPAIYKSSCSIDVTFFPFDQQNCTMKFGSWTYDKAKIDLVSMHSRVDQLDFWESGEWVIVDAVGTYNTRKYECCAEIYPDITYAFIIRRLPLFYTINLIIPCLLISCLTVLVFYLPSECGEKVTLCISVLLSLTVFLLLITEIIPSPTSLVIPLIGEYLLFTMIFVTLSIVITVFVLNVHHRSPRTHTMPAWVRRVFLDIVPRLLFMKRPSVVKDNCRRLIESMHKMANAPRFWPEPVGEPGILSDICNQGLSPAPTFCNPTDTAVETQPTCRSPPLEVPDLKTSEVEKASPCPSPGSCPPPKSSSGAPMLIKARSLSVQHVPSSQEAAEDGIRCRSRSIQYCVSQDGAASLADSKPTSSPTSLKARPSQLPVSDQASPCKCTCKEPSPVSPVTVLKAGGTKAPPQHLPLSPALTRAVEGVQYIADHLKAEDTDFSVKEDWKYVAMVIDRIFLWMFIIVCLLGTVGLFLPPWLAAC
Sequence of Neuronal acetylcholine receptor; alpha4/beta2 (P12390 whole entry): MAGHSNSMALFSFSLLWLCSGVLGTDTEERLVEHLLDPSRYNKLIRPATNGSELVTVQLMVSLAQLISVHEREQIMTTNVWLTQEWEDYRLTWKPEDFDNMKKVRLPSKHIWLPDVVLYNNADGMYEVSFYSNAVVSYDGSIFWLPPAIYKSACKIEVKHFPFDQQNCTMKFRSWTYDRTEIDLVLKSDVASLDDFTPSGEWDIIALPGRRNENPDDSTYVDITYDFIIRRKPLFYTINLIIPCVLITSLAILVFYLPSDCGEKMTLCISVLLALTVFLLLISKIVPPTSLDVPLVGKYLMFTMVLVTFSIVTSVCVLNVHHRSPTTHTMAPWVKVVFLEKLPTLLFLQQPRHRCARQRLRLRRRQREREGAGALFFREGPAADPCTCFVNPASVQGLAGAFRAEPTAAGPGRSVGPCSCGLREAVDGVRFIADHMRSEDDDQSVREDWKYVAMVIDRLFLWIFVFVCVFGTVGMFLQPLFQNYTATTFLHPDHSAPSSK

[3] = target: Beta-1 adrenergic receptor (Homo sapiens) (UniProt P08588); test: Displacement of [125I]Iodopindolol from beta1 adrenergic receptor at 10 uM
Sequence of Beta-1 adrenergic receptor (Homo sapiens) (P08588 whole entry, looked up): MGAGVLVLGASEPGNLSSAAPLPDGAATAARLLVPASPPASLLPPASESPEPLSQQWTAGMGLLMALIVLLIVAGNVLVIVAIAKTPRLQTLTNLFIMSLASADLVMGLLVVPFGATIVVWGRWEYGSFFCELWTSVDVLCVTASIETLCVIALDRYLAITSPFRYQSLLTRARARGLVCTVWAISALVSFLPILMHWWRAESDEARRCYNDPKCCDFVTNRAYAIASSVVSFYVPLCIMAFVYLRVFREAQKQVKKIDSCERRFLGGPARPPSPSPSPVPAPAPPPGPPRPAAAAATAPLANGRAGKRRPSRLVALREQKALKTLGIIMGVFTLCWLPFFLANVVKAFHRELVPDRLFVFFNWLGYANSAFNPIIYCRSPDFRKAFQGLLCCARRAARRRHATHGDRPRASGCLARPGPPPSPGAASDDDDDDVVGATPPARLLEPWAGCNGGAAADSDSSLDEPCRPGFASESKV

[4] = target: T1, Muscarinic acetylcholine receptor M5 (Homo sapiens) (UniProt P08912); test: Displacement of [3H]QNB from M5 receptor at 10 uM
T1 sequence (whole entry): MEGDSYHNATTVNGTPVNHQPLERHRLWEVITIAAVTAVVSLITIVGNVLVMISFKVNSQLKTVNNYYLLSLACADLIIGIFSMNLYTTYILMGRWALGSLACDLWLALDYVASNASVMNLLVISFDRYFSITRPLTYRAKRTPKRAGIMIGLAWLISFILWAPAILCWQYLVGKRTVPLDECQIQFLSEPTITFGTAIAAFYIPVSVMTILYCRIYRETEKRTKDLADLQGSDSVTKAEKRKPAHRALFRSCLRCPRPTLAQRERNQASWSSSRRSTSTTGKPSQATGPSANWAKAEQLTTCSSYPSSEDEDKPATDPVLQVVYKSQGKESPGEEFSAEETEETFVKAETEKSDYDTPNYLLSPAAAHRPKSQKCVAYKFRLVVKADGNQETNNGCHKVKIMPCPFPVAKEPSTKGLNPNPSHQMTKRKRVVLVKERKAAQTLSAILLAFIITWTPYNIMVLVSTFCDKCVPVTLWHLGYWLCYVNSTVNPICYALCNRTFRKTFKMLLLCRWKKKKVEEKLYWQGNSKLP

[5] = target: Delta-type opioid receptor (Homo sapiens) (UniProt P41143); test: Displacement of [3H]DADLE from delta opioid receptor at 10 uM
Sequence of Delta-type opioid receptor (Homo sapiens) (P41143 whole entry): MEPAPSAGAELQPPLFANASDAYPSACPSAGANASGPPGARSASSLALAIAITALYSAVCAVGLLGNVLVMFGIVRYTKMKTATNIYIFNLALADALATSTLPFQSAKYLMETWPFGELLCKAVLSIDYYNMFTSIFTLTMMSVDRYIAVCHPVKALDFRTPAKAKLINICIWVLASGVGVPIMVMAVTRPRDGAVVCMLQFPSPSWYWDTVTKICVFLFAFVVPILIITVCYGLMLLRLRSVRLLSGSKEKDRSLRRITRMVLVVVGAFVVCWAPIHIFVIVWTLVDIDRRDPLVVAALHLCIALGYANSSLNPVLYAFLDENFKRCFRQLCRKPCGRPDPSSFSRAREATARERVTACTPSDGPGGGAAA

[6] = target: Neuronal acetylcholine receptors; alpha-3/beta-4, alpha-5, beta-2 (Homo sapiens) (UniProt P17787+P30926+P32297+P30532); test: Antagonist activity at alpha3beta4alpha5beta2 in human SH-SY5Y cells at 10 uM by 86Rb+ flux assay; assay type: functional, cell-based
Outline: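 Human neuroblastoma SH-SY5Y cells endogenously express α3β4* nAChRs (α3, β4, probably α5, sometimes β2); their α7 receptors give no signal under these conditions. Cells were kept at low passage (1−26 from frozen stocks). Function was read as 86Rb+ efflux, with agonist and antagonist modes tested up to 10 μM.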

[7] = target: Beta-2 adrenergic receptor (Homo sapiens) (UniProt P07550); test: Displacement of [125I]Iodopindolol from beta2 adrenergic receptor at 10 uM
Sequence of Beta-2 adrenergic receptor (Homo sapiens) (P07550 whole entry, looked up): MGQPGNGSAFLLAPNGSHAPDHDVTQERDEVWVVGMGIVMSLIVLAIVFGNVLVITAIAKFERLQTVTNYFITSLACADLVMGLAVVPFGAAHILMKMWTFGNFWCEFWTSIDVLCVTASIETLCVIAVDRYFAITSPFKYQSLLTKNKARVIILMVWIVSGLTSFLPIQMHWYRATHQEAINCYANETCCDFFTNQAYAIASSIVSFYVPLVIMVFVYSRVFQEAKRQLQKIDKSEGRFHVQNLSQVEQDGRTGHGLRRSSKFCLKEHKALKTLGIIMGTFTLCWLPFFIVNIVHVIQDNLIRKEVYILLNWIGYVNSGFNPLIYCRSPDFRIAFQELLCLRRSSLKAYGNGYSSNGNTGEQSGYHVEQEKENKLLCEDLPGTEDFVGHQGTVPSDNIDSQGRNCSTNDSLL

[8] = target: T2, 5-hydroxytryptamine receptor 2C (Homo sapiens) (UniProt P28335); test: Displacement of [3H]Mesulergine from 5-HT2C at 10 uM
T2 sequence (whole entry): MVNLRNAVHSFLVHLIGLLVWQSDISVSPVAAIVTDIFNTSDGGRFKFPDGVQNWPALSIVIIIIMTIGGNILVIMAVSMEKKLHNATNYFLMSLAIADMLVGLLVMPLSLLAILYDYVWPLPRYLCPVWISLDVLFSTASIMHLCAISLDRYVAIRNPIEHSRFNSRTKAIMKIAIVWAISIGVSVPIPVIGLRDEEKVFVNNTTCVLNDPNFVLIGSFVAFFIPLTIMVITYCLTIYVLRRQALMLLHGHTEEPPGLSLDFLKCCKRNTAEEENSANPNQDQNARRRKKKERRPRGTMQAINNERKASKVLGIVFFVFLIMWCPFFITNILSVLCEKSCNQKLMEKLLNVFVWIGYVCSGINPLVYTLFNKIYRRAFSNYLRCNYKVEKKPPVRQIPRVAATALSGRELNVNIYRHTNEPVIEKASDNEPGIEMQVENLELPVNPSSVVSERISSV

[9] = organism: Rattus norvegicus; test: Selectivity ratio of Ki for rat alpha3beta4 to Ki for rat alpha4beta2
Outline: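 Ki values from [3H]epibatidine competition binding at heterologously expressed rat nAChR subtypes, using the PDSP protocol; selectivity taken as the α3β4/α4β2 Ki ratio.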

[10] = target: Alpha-1D adrenergic receptor (Homo sapiens) (UniProt P25100); test: Inhibition of alpha1D adrenergic receptor at 10 uM by radioligand displacement assay
[11] = target: Neuronal acetylcholine receptor; alpha3/beta2 (Rattus norvegicus, UniProt P04757+P12390); test: Displacement of [3H] epibatidine from rat alpha3beta2 nAChR by beta scintillation counting; assay type: protein-complex assay
Sequence of Neuronal acetylcholine receptor; alpha3/beta2 (P04757 whole entry): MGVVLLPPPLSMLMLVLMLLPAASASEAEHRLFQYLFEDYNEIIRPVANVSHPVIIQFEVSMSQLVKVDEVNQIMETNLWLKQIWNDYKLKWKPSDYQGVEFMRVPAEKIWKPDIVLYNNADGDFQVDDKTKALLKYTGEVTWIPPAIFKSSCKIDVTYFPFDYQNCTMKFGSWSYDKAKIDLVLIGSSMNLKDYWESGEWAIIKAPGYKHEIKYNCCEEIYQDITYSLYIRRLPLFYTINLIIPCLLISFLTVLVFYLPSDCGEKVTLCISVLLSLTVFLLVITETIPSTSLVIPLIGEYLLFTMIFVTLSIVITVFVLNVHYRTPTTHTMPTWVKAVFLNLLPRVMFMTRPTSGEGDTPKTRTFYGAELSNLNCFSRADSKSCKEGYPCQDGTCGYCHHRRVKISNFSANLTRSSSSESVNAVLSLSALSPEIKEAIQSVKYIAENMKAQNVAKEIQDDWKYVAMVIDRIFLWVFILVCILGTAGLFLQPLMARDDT
Sequence of Neuronal acetylcholine receptor; alpha3/beta2 (P12390 whole entry): as the sequence (P12390 whole entry) above

[12] = target: Kappa-type opioid receptor (Homo sapiens) (UniProt P41145); test: Displacement of [3H]U69593 from kappa opioid receptor at 10 uM
Sequence of Kappa-type opioid receptor (Homo sapiens) (P41145 whole entry): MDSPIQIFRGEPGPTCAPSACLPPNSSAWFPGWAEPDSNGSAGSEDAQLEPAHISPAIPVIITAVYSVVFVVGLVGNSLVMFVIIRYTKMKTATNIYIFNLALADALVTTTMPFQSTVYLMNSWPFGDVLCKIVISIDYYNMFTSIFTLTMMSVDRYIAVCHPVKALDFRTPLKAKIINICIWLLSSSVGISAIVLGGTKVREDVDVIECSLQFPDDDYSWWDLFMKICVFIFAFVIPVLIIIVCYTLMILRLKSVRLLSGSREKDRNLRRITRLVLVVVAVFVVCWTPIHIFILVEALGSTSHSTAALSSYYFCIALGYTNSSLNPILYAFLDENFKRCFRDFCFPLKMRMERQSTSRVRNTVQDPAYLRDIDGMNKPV

[13] = target: T3, Muscarinic acetylcholine receptor M4 (Homo sapiens) (UniProt P08173); test: Displacement of [3H]QNB from M4 receptor at 10 uM
T3 sequence (whole entry): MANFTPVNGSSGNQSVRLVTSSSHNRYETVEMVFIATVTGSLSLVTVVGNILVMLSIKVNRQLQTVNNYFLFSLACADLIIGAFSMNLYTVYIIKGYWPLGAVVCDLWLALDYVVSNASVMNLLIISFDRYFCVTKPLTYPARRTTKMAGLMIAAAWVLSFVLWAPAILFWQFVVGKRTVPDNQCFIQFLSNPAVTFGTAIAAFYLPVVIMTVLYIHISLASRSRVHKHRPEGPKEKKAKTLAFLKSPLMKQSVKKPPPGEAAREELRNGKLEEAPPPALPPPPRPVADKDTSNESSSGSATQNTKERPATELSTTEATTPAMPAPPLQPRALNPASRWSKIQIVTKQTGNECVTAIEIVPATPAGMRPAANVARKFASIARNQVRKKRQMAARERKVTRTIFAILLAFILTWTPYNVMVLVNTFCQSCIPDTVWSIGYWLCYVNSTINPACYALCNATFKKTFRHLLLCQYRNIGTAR

[14] = target: Cytochrome P450 2C9 (Homo sapiens, UniProt P11712); test: Inhibition of CYP2C9 up to 10 uM; assay type: ADME
Sequence of Cytochrome P450 2C9 (P11712 whole entry, canonical isoform): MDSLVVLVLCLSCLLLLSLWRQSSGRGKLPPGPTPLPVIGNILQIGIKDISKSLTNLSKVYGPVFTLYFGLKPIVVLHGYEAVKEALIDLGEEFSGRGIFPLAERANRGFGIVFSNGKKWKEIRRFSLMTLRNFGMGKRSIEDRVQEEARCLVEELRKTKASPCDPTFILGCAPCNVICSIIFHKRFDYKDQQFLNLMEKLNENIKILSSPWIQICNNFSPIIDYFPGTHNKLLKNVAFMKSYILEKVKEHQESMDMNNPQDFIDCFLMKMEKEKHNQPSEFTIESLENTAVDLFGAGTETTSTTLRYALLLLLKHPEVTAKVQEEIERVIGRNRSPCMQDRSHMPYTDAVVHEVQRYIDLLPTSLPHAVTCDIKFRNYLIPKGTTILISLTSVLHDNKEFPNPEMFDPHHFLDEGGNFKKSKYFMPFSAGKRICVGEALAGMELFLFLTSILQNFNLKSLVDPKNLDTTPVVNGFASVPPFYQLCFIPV
Outline: (§1)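 Percent inhibition of CYP isoforms (CYP1A, CYP2C9, CYP2C19, CYP2D6, CYP3A; CYP1A2 reported) with test compound at concentrations up to 10 μM.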

[15] = Inhibition of CYP3A up to 10 uM; assay type: ADME; outline: as §1
[16] = target: 5-hydroxytryptamine receptor 1D (Homo sapiens) (UniProt P28221); test: Displacement of [3H][…] from 5-HT1D at 10 uM
Sequence of 5-hydroxytryptamine receptor 1D (Homo sapiens) (P28221 whole entry): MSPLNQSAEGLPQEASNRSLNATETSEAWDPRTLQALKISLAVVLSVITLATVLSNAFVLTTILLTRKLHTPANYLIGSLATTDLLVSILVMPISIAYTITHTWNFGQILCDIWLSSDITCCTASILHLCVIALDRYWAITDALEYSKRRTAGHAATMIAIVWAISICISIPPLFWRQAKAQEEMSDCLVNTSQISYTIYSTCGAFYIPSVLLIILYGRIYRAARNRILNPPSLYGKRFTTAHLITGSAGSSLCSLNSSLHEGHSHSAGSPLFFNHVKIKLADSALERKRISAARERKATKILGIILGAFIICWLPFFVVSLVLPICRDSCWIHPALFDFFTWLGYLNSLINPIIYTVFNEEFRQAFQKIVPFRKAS

[17] = test system: Mus musculus; test: Antidepressant activity in BALB/cJ mouse assessed as decrease in immobility at 3 mg/kg, po administered 30 mins prior to testing measured for 6 mins by forced swim test; assay type: functional, organism-based; design: dose 3 mg/kg
Outline: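 Male BALB/cJ mice, 8−10 weeks old, housed four per cage on a 12 h light−dark cycle. Drug in injectable water was given by oral gavage (10 mL/kg). After 30 min, each mouse was placed in a glass cylinder with 12 cm of ~23 °C water, and floating immobility was timed over a 6 min trial. Analysis was by ANOVA with Fisher's PLSD post hoc test.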

Sequence of Neuronal acetylcholine receptor; alpha2/beta2 (P12389 whole entry): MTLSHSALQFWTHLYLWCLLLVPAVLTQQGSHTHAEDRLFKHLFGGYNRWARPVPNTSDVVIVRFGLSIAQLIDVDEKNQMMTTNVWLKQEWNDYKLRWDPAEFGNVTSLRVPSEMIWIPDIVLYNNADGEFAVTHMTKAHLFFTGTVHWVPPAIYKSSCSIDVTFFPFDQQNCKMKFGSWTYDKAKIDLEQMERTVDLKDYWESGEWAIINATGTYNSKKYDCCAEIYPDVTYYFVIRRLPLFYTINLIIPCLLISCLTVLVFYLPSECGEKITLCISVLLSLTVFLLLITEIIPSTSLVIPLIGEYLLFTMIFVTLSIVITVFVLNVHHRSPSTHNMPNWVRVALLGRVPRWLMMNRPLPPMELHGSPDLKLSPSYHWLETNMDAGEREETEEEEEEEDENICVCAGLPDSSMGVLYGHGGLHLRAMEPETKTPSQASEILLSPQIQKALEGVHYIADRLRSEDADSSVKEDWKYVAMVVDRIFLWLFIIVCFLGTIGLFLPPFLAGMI
Sequence of Neuronal acetylcholine receptor; alpha2/beta2 (P12390 whole entry): as the sequence (P12390 whole entry) above

Compound | Ki [1] | Ki [2] | inhibition [3] | inhibition [4] | inhibition [5] | Activity [6] | inhibition [7] | inhibition [8] | Ratio Ki [9] | inhibition [10] | Ki [11] | inhibition [12] | inhibition [13] | inhibition (INH) [14] | inhibition (INH) [15] | inhibition [16] | Activity [17]
CNC(=O)OCC[C@H]1C[C@@H]1c1cncc(OC[C@@H]2CCN2)c1 | 0.3 nM | 0.6 nM | 18.2% | -8.7% | -4.4% | inactive | 22.1% | 6.3% | > 100000 | -2.7% | 9.8 nM | 19.1% | 29.2% | <= 25% | <= 25% | – | –
COCC[C@H]1C[C@@H]1c1cncc(OC[C@@H]2CCN2)c1 | 0.1 nM | 0.1 nM | 48.3% | -1.1% | -4.2% | inactive | 3% | 33.8% | > 100000 | 3.4% | 2.4 nM | 7.2% | 0.7% | <= 25% | <= 25% | 1.2% | Active
OCC[C@H]1C[C@@H]1c1cncc(OC[C@@H]2CCN2)c1 | 0.1 nM | 0.1 nM | 45.8% | -4.4% | 0.8% | inactive | -4.5% | 2.4% | 65200 | – | 3 nM | 3.7% | -3.7% | <= 25% | <= 25% | 5.6% | Active
